Reference: ChEMBL document CHEMBL5674883, “The Heterochromatin Landscape in Migrating Cells and the Importance of H3K27me3 for Associated Transcriptome Alterations” (Cells, 2018)

What was measured:
Assay type in all cases: cell-based
[1] = biological target: Histone-lysine N-methyltransferase EZH2 (Mus musculus) (UniProt Q61188); assay: Inhibition of EZH2 in mouse B16-F1 migrating cells assessed as fold change in H3K27me3-independent regulated Adgrg1-mRNA expression at 3 uM measured by […] analysis relative to control cells
Sequence of Histone-lysine N-methyltransferase EZH2 (Mus musculus) (Q61188 whole entry): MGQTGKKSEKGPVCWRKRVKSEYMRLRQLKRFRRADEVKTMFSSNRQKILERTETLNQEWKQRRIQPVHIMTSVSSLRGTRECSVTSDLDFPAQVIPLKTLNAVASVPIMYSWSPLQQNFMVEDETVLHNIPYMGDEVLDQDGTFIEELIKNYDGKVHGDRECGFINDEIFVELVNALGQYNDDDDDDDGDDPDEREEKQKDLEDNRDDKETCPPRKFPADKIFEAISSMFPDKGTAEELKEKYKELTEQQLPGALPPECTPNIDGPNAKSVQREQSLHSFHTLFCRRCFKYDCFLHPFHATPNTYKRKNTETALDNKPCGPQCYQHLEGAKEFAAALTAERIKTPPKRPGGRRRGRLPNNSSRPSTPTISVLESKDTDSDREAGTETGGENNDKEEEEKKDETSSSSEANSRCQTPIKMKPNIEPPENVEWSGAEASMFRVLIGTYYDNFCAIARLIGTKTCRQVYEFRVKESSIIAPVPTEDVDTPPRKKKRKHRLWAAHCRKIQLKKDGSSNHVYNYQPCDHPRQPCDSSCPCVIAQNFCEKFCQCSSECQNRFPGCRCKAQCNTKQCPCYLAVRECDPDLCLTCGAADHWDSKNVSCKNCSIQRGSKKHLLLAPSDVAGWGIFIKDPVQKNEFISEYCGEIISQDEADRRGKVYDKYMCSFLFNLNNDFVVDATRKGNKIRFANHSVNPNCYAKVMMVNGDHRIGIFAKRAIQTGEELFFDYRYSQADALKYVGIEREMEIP
Summary of the method: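 Confluent B16-F1 cells on fibronectin-coated plates were scratched at multiple sites, washed once with DMEM and left to migrate 3 h in growth medium (37 °C, 7% CO2); unscratched cells served as control. GSK343 (3 µM) was added 3 h before lysis. Poly A mRNA was sequenced (RNA-seq), with 5 replicates for untreated and 3 for treated cells. Differential expression was called by linear model with batch correction, at FDR <0.05 and fold change ≥1.3.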

[2] = biological target: T1, RNA polymerase II (Mus musculus) (UniProt P08775+Q8CFI7+P97760+A0A3Q4L2S8+Q80UW8+P61219+P62488+Q923G2+P60898+O08740+Q63871+P62876); assay: Inhibition of RNA polymerase II in mouse B16-F1 migrating cells assessed as fold change in Gulp1-RNA stability at 0.1 mM measured by ChIP-seq analysis relative to control cells
[3] = biological target: T1, RNA polymerase II (Mus musculus); assay: Inhibition of RNA polymerase II in mouse B16-F1 migrating cells assessed as fold change in 2310030G06Rik-RNA stability at 0.1 mM measured by […] analysis relative to control cells
[4] = biological target: T1, RNA polymerase II (Mus musculus); assay: Inhibition of RNA polymerase II in mouse B16-F1 migrating cells assessed as fold change in Stx8-RNA stability at 0.1 mM measured by […] analysis relative to control cells

| Compound | log2FC [1] | log2FC [2] | log2FC [3] | log2FC [4] |
| --- | --- | --- | --- | --- |
| CCCc1cc(C)[nH]c(=O)c1CNC(=O)c1cc(-c2ccnc(N3CCN(C)CC3)c2)cc2c1cnn2C(C)C | 0.48 |  |  |  |
| OC[C@H]1O[C@@H](n2cnc3cc(Cl)c(Cl)cc32)[C@H](O)[C@@H]1O |  | -0.97 | -0.91 | 0.48 |
